Measurements gathered from unrelated publications.
Compare with care: the assays were run in different laboratories.
Target: Glycogen synthase kinase-3 beta (GSK3B, Homo sapiens, UniProt P49841)
Action: inhibitor

`COc1ccc(-c2nc3ccc(C4=NNC(=O)CC4C)cc3[nH]2)cc1` (stereo not shown) has an inhibition of 21.5% (enzyme activity; ADP detection; 100 µM).
For `CCN(CC)CCNC(=O)c1c(C)[nH]c(/C=C2\C(=O)Nc3ccc(F)cc32)c1C`, the inhibition was -4% (enzyme activity; 0.3 µM).
For `C=CC(=O)Nc1cc(Nc2nccc(Nc3cc(Cl)c(F)cc3C(C)(C)O)n2)c(OC)cc1N1CC[C@@H](N(C)C)C1`, the inhibition was 9% (enzyme activity; 1 µM).
For `NC(=O)c1cnccn1`, the inhibition was 7.9% (enzyme activity; ADP detection; 100 µM).
`CS(=O)(=O)Nc1cccc(-c2csc(NC(=O)CSc3nc4nccnc4c(=O)n3CCc3ccccc3)n2)c1` has an inhibition of 2% (enzyme activity; 10 µM).
`CC/C(=N\NC(=O)NCc1cccc(O)c1)c1ccc(O)c(C)c1O` has an inhibition of 8.6% (enzyme activity; 0.1 µM).
The inhibition of `COc1cc(-c2coc3cc(OC)c(OC)c(OC)c3c2=O)cc(OC)c1OC` is reported as 3% (enzyme activity; ADP detection; 100 µM).
`CN(c1ncccc1CNc1nc(Nc2ccc3c(c2)CC(=O)N3)ncc1C(F)(F)F)S(C)(=O)=O` gave an inhibition of 92.7% (enzyme activity; 1 µM).
For `COc1cc2ncnc(Nc3ccc(Oc4ccccc4)c(C)c3C)c2cc1OC`, the inhibition was 4% (enzyme activity; 1 µM).
`Nc1nc(Nc2ccc(S(N)(=O)=O)cc2)sc1C(=O)c1ccccc1[N+](=O)[O-]` gave an inhibition of 60 to 66% (enzyme activity; 0.1 µM).
The inhibition of `CN(C)C1CCN(CC#Cc2nn(C3CCCC3)c3nc(NCc4ccccc4)ncc23)C1` (stereo not shown) is reported as -4% (enzyme activity; FRET; 0.1 µM).
`O=C1CN(/N=C/c2ccc(-c3ccc([N+](=O)[O-])cc3)o2)C(O)=N1` gave an inhibition of 31.2% (enzyme activity; ADP detection; 100 µM).
With `COc1cccc2c(NCc3ccccc3)nc(-n3c(N)nc4ccccc43)nc12` the inhibition was 1% (target engagement in cells; chemoproteomics; 20 mM).
